Source: publication PMC9366314 (Acta Pharmaceutica Sinica. B, 2022)

Tests used:
Gαq/11 = experiment: AngII-induced intracellular Ca2+ release in HEK293-AT1R cells; format: cell-based; details: 100 μmol/L
Method in brief: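 HEK293 cells overexpressing AT1R were loaded with Fluo-4 AM at 37 °C for 1 h, then pretreated with test compound for 0.5 h. AngII was added at a range of concentrations to build a dose–response curve. Fluorescence was read at 485/525 nm excitation/emission. Data are mean ± SEM, n = 3.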

MP41 cells [1] = experiment: Apoptosis assay by flow cytometry; format: cell-based; details: 48 h
Method in brief: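 MP41 cells were seeded at 3 × 10^5 cells/well, left overnight, then exposed to test compound for 48 h. Washed cells were stained with Annexin V-FITC for 15 min, then with PI for 5 min. Samples were analysed by flow cytometry. Data are mean ± SEM, n = 3.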

92.1 cells [2] = experiment: Clonogenic; format: cell-based; details: 1 and 3 μmol/L; 9 days
Method in brief: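 92.1 cells were exposed to test compound for 9 days, and colonies were counted with a colony counter. Data are mean ± SEM, n = 3.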

MP41 cells [3] = experiment: Transwell invasion assay, MP41; format: cell-based; details: 3, 10, and 20 μmol/L
Method in brief: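 MP41 cells (1 × 10^4/well) were placed in Transwell upper chambers, with RPMI-1640 plus 20% FBS in the lower chamber, and left overnight. Cells were then exposed to test compound for 48 h. Non-migrated cells in the upper chamber were removed. Cells in the lower chamber were stained with crystal violet for 0.5 h and counted by microscope at ×100. Data are mean ± SEM, n = 3.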

92.1 cells [4] = experiment: Transwell invasion assay, 92.1; format: cell-based; details: 3, 10, and 20 μmol/L
MP41 xenograft = MP41 xenograft model; format: in vivo, nude BALB/c nu/nu mice; details: 21 days
Method in brief: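 Nude BALB/c nu/nu mice (18–22 g, 6–8 weeks) bearing MP41 xenografts were randomised at n = 6/group. They received vehicle or test compound (5, 15 or 30 mg/kg/day) ip for 21 consecutive days. Body weight and tumour size were recorded every 2 days. Tumours were harvested on day 22 for weighing and H&E staining. Groups were compared by one-way ANOVA.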

phosphorylated ERK = experiment: Western blot of phosphorylated ERK in MP41 xenograft tumor tissues; format: in vivo, mice; details: testing dose
Method in brief: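 Cells or xenograft tumour tissue were lysed in RIPA buffer with protease and phosphatase inhibitors. Lysates were cleared at 15,000 rpm, 4 °C for 15 min, and protein was quantified by BCA. Proteins were separated on 8%–12% SDS-PAGE, transferred to PVDF and blocked with 5% BSA. After primary and secondary antibodies, bands were detected by enhanced chemiluminescence.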

Compound: CN1CCC[C@H]1CN1CCn2cc(-c3ccccc3)nc2[C@@H]1CC1CCCCC1 [GQ262]
- Effect on AngII-stimulated Ca2+ release (Gαq/11): obviously suppressed the Ca^2+ release
- Cell apoptosis (MP41 cells [1]; 3 μmol/L): 11.5%
- Cell apoptosis (MP41 cells [1]; 10 μmol/L): 16.0%
- Colony formation of 92.1 cells (92.1 cells [2]): obviously blocked the colony formation
- MP41 cell invasion (MP41 cells [3]): poor invasion
- 92.1 cell invasion (92.1 cells [4]): poor invasion
- Tumor growth inhibition (TGI) (MP41 xenograft; 5 mg/kg/day ip): 55.2%
- Tumor growth inhibition (TGI) (MP41 xenograft; 15 mg/kg/day ip): 82.8%
- Tumor growth inhibition (TGI) (MP41 xenograft; 30 mg/kg/day ip): 106.6%
- Body weight of the mice (MP41 xenograft; 5, 15, 30 mg/kg/day ip): did not decline
- Side effects during and after the treatment (H&E staining) (MP41 xenograft; 5, 15, 30 mg/kg/day ip): did not observe manifest side effects
- Phosphorylated ERK expression in tumor tissues (phosphorylated ERK): inhibited the phosphorylated ERK
